Reference: ChEMBL document CHEMBL1153899, “Discovery of benzothiazole derivatives as efficacious and enterocyte-specific MTP inhibitors” (Bioorg Med Chem Lett, 2009)
Calls of active or inactive are those of the source. No cut-off for these calls is given here.

What was measured:
[1] = Half life in Sprague-Dawley rat liver at 10 mg/kg, po; assay type: ADME, organism-based; design: dose 10 mg/kg, route oral
Summary of the method: (§1)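 Dose-proportionality PK in Sprague–Dawley rats (n = 3) given single oral doses of 3, 10, 30 or 100 mg/kg. Liver and plasma were sampled at 0.5, 1, 2, 4 and 8 h and assayed for drug concentration to derive Cmax, AUC(0–∞) and T1/2.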

[2] = Half life in Sprague-Dawley rat liver at 30 mg/kg, po; assay type: ADME, organism-based; design: dose 30 mg/kg, route oral; summary of the method: as §1
[3] = Half life in Sprague-Dawley rat liver at 100 mg/kg, po; assay type: ADME, organism-based; design: dose 100 mg/kg, route oral; summary of the method: as §1
[4] = system: Mus musculus; experiment: Increase in peptide YY level in 3-day high fat diet fed C57BL/6 mouse at 10 mg/kg, po daily for 3 days; assay type: functional, organism-based; design: dose 10 mg/kg
[5] = system: Mus musculus; experiment: Increase in peptide YY level in 3-day high fat diet fed C57BL/6 mouse at 3 mg/kg, po daily for 3 days; assay type: functional, organism-based; design: dose 3 mg/kg
Summary of the method: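 C57BL/6 male mice (n = 9) on high-fat diet were dosed po once daily for 3 days with vehicle (5% PEG400, 0.25% Tween 80, 94.25% H2O) or test article, then given a final morning dose. Blood was taken at 30 min, 2 h and 6 h, and PYY was measured by EIA kit. Statistics by Student's t test.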

[6] = system: Mus musculus; experiment: Decrease in plasma triglyceride level in […] C57BL/6 mouse at 3 mg/kg, po daily for 3 days measured after 6 hrs; assay type: functional; design: scale not given: the % may be the effect or the level left
Summary of the method: (§2)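 Lean C57BL/6 mice were given high-fat diet for 1 week, then dosed orally once daily in the evening for 3 days. Food intake and body weight were recorded daily. At the end a morning dose was given, and blood was drawn at 30 min, 2 h and 6 h for plasma triglycerides.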

[7] = system: Mus musculus; experiment: Decrease in plasma triglyceride level in […] C57BL/6 mouse at 10 mg/kg, po daily for 3 days measured after 6 hrs; assay type: functional; design: scale not given: the % may be the effect or the level left
[8] = system: HepG2; experiment: Inhibition of apoB secretion in human HepG2 cells after 40 hrs by ELISA; assay type: functional, cell-based; conditions: HepG2, 40 h
[9] = Inhibition of MTP from dog liver microsomes by scintillation counting; design: species or system Canis lupus familiaris, Microsome
[10] = system: Mus musculus; experiment: Decrease in total food intake in 3-day high fat diet fed C57BL/6 mouse at 3 mg/kg, po daily for 3 days; assay type: functional; design: scale not given: the % may be the effect or the level left; summary of the method: as §2
[11] = system: Mus musculus; experiment: Decrease in total food intake in 3-day high fat diet fed C57BL/6 mouse at 10 mg/kg, po daily for 3 days; assay type: functional; design: scale not given: the % may be the effect or the level left
[12] = system: Mus musculus; experiment: Decrease in body weight in […] at 3 mg/kg, po daily for 3 days; assay type: functional, C57BL/6; design: scale not given: the % may be the effect or the level left
[13] = system: Mus musculus; experiment: Decrease in body weight in […] at 10 mg/kg, po daily for 3 days; assay type: functional, C57BL/6; design: scale not given: the % may be the effect or the level left
[14] = system: Mus musculus; experiment: Decrease in total food intake in 28-day diet-induced obesity C57BL/6 mouse model at 3 mg/kg, po daily for 4 weeks measured on day 21; assay type: functional; design: scale not given: the % may be the effect or the level left
Summary of the method: (§3)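 C57BL/6 male mice were fed high-fat diet for 4 weeks beforehand to about 40 g and kept on it throughout. Groups of n = 10 were dosed po once daily for 4 weeks at 1 or 3 mg/kg, or vehicle (5% PEG400, 0.25% Tween 80, 94.25% H2O). Food was weighed and replaced with pre-weighed food 3 times weekly. Fed plasma glucose was taken at 2 weeks and insulin at 4 weeks.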

[15] = system: Mus musculus; experiment: Decrease in total food intake in 28-day diet-induced obesity C57BL/6 mouse model at 1 mg/kg, po daily for 4 weeks measured on day 21; assay type: functional; design: scale not given: the % may be the effect or the level left; summary of the method: as §3
[16] = system: Mus musculus; experiment: Decrease in body weight in 28-day diet-induced obesity C57BL/6 mouse model at 3 mg/kg, po daily for 4 weeks; assay type: functional; design: scale not given: the % may be the effect or the level left; summary of the method: as §3
[17] = system: Mus musculus; experiment: Increase in body weight in 28-day diet-induced obesity C57BL/6 mouse model at 1 mg/kg, po daily for 4 weeks; assay type: functional; summary of the method: as §3
[18] = system: Mus musculus; experiment: Decrease in plasma glucose level in 28-day diet-induced obesity C57BL/6 mouse model at 1 to 3 mg/kg, po daily for 4 weeks measured on week 2; assay type: functional, organism-based; summary of the method: as §3
[19] = system: Mus musculus; experiment: Decrease in plasma glucose level in 28-day diet-induced obesity C57BL/6 mouse model at 1 to 3 mg/kg, po daily for 4 weeks; assay type: functional, organism-based; summary of the method: as §3
[20] = system: Mus musculus; experiment: Decrease in insulin level in 28-day diet-induced obesity C57BL/6 mouse model at 3 mg/kg, po daily for 4 weeks; assay type: functional, organism-based; design: dose 3 mg/kg; summary of the method: as §3
[21] = system: Mus musculus; experiment: Decrease in plasma triglyceride level in 28-day diet-induced obesity C57BL/6 mouse model at 1 to 3 mg/kg, po daily for 4 weeks; assay type: functional, organism-based; summary of the method: as §3
[22] = system: Mus musculus; experiment: Decrease in total cholesterol level in 28-day diet-induced obesity C57BL/6 mouse model at 1 to 3 mg/kg, po daily for 4 weeks; assay type: functional, organism-based
[23] = system: Mus musculus; experiment: Toxicity in 28-day diet-induced obesity C57BL/6 mouse model assessed as liver alanine aminotransferase level at 1 to 3 mg/kg, po daily for 4 weeks; assay type: organism-based; design: dose 1-3 mg/kg, route oral; conditions: in vivo, 672 h
Summary of the method: (§4)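 C57BL/6 male mice kept on high fat diet 4 weeks before study (body weight about 40 g) and throughout; n = 10, dosed orally once daily for 4 weeks at 1 or 3 mg/kg, vehicle 5% PEG400, 0.25% Tween 80, 94.25% H2O; liver weight and ALT, AST, alkaline phosphatase assessed after 4 weeks.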

[24] = system: Mus musculus; experiment: Toxicity in 28-day diet-induced obesity C57BL/6 mouse model assessed as liver aspartate aminotransferase level at 1 to 3 mg/kg, po daily for 4 weeks; assay type: organism-based; design: dose 1-3 mg/kg, route oral; conditions: in vivo, 672 h; summary of the method: as §4
[25] = system: Mus musculus; experiment: Toxicity in 28-day diet-induced obesity C57BL/6 mouse model assessed as liver alkaline phosphatase level at 1 to 3 mg/kg, po daily for 4 weeks; assay type: organism-based; design: dose 1-3 mg/kg, route oral; conditions: in vivo, 672 h; summary of the method: as §4
[26] = system: Mus musculus; experiment: Toxicity in 28-day diet-induced obesity C57BL/6 mouse model assessed as increase in liver weight at 1 to 3 mg/kg, po daily for 4 weeks; assay type: organism-based; design: dose 1-3 mg/kg, route oral; conditions: in vivo, 672 h; summary of the method: as §4
[27] = Clearance in Sprague-Dawley rat at 1 mg/kg, iv; assay type: ADME, organism-based; design: dose 1 mg/kg, route intravenous; conditions: in vivo
[28] = Half life in Sprague-Dawley rat at 1 mg/kg, iv; assay type: ADME, organism-based; design: dose 1 mg/kg, route intravenous; conditions: in vivo
[29] = Volume of distribution in Sprague-Dawley rat at 1 mg/kg, iv; assay type: ADME, organism-based; design: dose 1 mg/kg, route intravenous; conditions: in vivo
Summary of the method: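 Rats given IV bolus at 1 mg/kg; clearance, half-life and volume of distribution derived from plasma drug concentrations.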

- half-life [1]: 19.4 h
- half-life [2]: 23.7 h
- half-life [3]: 6.44 h
- IC50 [8]: 6.2 nM
- IC50 [9]: 11.2 nM
- clearance [27]: 17.2 mL/min/kg
- half-life [28]: 2 h
- Vd [29]: 2.99 L/kg
Structure (SMILES): CC(C)c1ccc(-c2ccccc2C(=O)Nc2ccc3nc(C(=O)N[C@H](C(=O)N(C)Cc4ccc(F)cc4)c4ccccc4)sc3c2)cc1
- Activity [4]: Active
- Activity [5]: Active
- Activity [6]: 11%
- Activity [7]: 45%
- Activity [10]: 14%
- Activity [11]: 19%
- Activity [12]: 3%
- Activity [13]: 4%
- Activity [14]: 12%
- Activity [15]: 9%
- Activity [16]: 3%
- Activity [17]: 1%
- Activity [18]: Active
- Activity [19]: Active
- Activity [20]: Active
- Activity [21]: Active
- Activity [22]: Active
- Activity [23]: Non-toxic
- Activity [24]: Non-toxic
- Activity [25]: Non-toxic
- Activity [26]: Non-toxic
